Key:
HeLa = assay: Cytostatic activity against human HeLa cells assessed as inhibition of cell proliferation after 72 hrs by MTT assay; assay type: functional, cell-based
In short: (§1)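 Monolayer cells grown in DMEM with 10% FBS were seeded on day 0 at 3000–6000 cells/well, set by each line's doubling time. Agents were added the next step in five 10-fold dilutions (0.01–100) for 72 h, with DMSO ≤0.1% and a solvent control. MTT absorbance was converted to percentage growth versus untreated wells on the same plate. Where all PGs exceeded 50, the top concentration was reported as ">". ANOVA/Tukey, p<0.05.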

MCF7 = assay: Cytostatic activity against human MCF7 cells assessed as inhibition of cell proliferation after 72 hrs by MTT assay; assay type: functional, cell-based; conditions: MCF7, 72 h; in short: as §1
HepG2 = assay: Cytostatic activity against human HepG2 cells assessed as inhibition of cell proliferation after 72 hrs by MTT assay; assay type: functional, cell-based; conditions: HepG2, 72 h; in short: as §1
SW-620 = assay: Cytostatic activity against human SW620 cells assessed as inhibition of cell proliferation after 72 hrs by MTT assay; assay type: functional, cell-based; conditions: SW-620, 72 h; in short: as §1
MIA PaCa-2 = assay: Cytostatic activity against human MIAPaCa2 cells assessed as inhibition of cell proliferation after 72 hrs by MTT assay; assay type: functional, cell-based; conditions: MIA PaCa-2, 72 h; in short: as §1
WI-38 = assay: Cytotoxicity against human WI38 cells assessed as inhibition of cell proliferation after 72 hrs by MTT assay; assay type: cell-based; conditions: WI-38, 72 h; in short: as §1

Row | IC50 (HeLa) [µM] | IC50 (MCF7) [µM] | IC50 (HepG2) [µM] | IC50 (SW-620) [µM] | IC50 (MIA PaCa-2) [µM] | Structure (SMILES) | IC50 (WI-38) [µM]
1 | > 100 | > 100 | > 100 | > 100 | > 100 | O=C1O[C@H]([C@@H](O)Cn2c(=O)[nH]c(=O)[nH]c2=O)C(OCc2ccccc2)=C1OCc1ccccc1 | > 100
2 | > 100 | > 100 | > 100 | > 100 | > 100 | NC1(CCn2ccc(=O)[nH]c2=O)OC(=O)C(OCc2ccccc2)=C1OCc1ccccc1 (racemic) | > 100
3 | > 100 | 73.8 | > 100 | > 100 | 71.7 | Nc1ncn(C[C@H](O)[C@H]2OC(=O)C(OCc3ccccc3)=C2OCc2ccccc2)c(=O)n1 | > 100

Further lines, the compound ahead of its results:

Row | Structure (SMILES) | IC50 (HeLa) [µM] | IC50 (MCF7) [µM] | IC50 (HepG2) [µM] | IC50 (SW-620) [µM] | IC50 (MIA PaCa-2) [µM] | IC50 (WI-38) [µM]
4 | NC1(CCn2cc(F)c(=O)[nH]c2=O)OC(=O)C(OCc2ccccc2)=C1OCc1ccccc1 (racemic) | > 100 | 20.9 | 42.8 | > 100 | > 100 | 36.2
5 | Nc1ccn(C[C@H](O)[C@H]2OC(=O)C(OCc3ccccc3)=C2OCc2ccccc2)c(=O)n1 | > 100 | 7.34 | 44.3 | > 100 | > 100 | 53.9
6 | O=C1O/C(=C\Cn2c(=O)[nH]c(=O)[nH]c2=O)C(OCc2ccccc2)=C1OCc1ccccc1 | > 100 | 17.8 | 44.8 | > 100 | 37.9 | 
7 | NC1(CCn2ncc(=O)[nH]c2=O)OC(=O)C(OCc2ccccc2)=C1OCc1ccccc1 (racemic) | > 100 | > 100 | > 100 | > 100 | > 100 | > 100
8 | Nc1ncn(CCC2(N)OC(=O)C(OCc3ccccc3)=C2OCc2ccccc2)c(=O)n1 (racemic) | > 100 | > 100 | > 100 | > 100 | > 100 | > 100
